Rows were chosen to be rich in hits. Some 5.2% of all compounds tested hit in one or more screens of this group.
EBNA-1 inh: blocks EBNA-1 binding to DNA | inhibition, % at 14.8 µM | 300,000 tested, 0.34% active | AID 1950 | EBNA-1 DNA binding, fluorescence polarization; in the data active = inhibition above about 28%
M18AAP inhibitor: PfM18AAP enzyme inhibition | 290,000 tested, 1.2% active | inhibition, % at 7.35 µM | recombinant PfM18AAP, H-Glu-NHMec fluorogenic cleavage | AID 1822;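 active = inhibition above the campaign mean inhibition over all tested compounds plus 3 SD, cut at about 28% in these data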;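 also: 0% = plate median of test compound wells and 100% = 2 mM ZnCl2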
HCV core dimer: blocks dimerization of HCV core protein; TR-FRET GST/Flag-core106 dimerization, 1536-well; inhibition, % at 5 µM; 300,000 tested, 0.33% active;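 active = inhibition above the mean of all tested compounds plus 3 SD, set per screening campaign, cut at about 45% in these data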
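Assay system: Tagged HCV core106 pair (GST and Flag) | Buffer or medium: KF-containing HEPES buffer, pH 7.45, DTT, CHAPS, BSA | Also added: Eu donor and XL665 acceptor anti-tag antibodies | Dosing: One concentration, 5 µM, in 0.5% DMSO | Timing: 4 h at 22.5 °C | Technique: TR-FRET 671 and 617 nm emission | Repeats: Singlicate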
ALR H2O2 inh: blocks human ALR sulfhydryl oxidase activity | P55789 | purified ALR, DTT oxidation, H2O2 HRP-luminol luminescence | inhibition, % (concentration not given with the values) | 290,000 tested, 3.8% active;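 active = mean replicate inhibition above about 79%, with every replicate also reaching it, limit read from the data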
Target sequence (P55789 whole entry, looked up): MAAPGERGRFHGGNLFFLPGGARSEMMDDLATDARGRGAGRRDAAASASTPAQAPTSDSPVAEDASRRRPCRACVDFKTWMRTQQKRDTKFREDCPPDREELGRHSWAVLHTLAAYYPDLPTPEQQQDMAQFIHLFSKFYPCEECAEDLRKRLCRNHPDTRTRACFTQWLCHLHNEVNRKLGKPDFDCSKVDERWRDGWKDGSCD
HCV NS3 hel inh: HCV NS3 helicase inhibition | inhibition, % at 10.9 µM | NS3 helicase DNA unwinding, Cy5 molecular beacon fluorescence | 290,000 tested, 0.56% active;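 active = inhibition above the mean of all tested compounds plus 3 SD, set per campaign, cut at about 35% in these data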;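 also: 0% = DMSO wells and 100% = thioflavine S control wells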
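assay system = NS3 helicase fragment of HCV | buffer or medium = MOPS pH 6.5, MgCl2, DTT, Tween20, BSA | timing = 60 min unwinding reaction at 25 °C after ATP addition | signal = Cy5 beacon fluorescence read at start and 1 h | read-out basis = % inhibition of unwinding | control set = low DMSO, high thioflavine S at 110 µM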
ZTA DNA inh: counter-screen for EBNA-1 inhibitors: inhibitors of Epstein-Barr virus ZTA. P03206. ZTA-DNA binding, fluorescence polarization. inhibition, % at 11 µM. 320,000 tested, 0.15% active; in the data active = inhibition above about 33%
Target sequence (P03206 whole entry, looked up): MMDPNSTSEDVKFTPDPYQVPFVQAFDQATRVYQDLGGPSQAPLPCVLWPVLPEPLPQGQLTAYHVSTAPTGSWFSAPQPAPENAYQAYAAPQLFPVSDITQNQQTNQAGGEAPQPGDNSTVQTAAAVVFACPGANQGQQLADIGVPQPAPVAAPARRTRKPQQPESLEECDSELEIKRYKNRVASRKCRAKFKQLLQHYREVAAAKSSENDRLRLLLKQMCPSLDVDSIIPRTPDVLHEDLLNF
The depositor's hits bear a star.

Screening Cn1c(SCC(=O)NNC(=O)c2ccccc2)nnc1C1CC1 returned EBNA-1 inh 8, M18AAP inhibitor -1, HCV core dimer 8, HCV NS3 hel inh 0 and ZTA DNA inh 9.
`C/C(=N/NC(=O)c1cccc(C)c1)c1c(O)cc(C)oc1=O` gave EBNA-1 inh 11, M18AAP inhibitor -2, HCV core dimer 3, ALR H2O2 inh 30, HCV NS3 hel inh -4 and ZTA DNA inh -8.
For COc1ccc(NC(=O)CN2CCc3ccccc3C2)c([N+](=O)[O-])c1 the results were EBNA-1 inh -11, M18AAP inhibitor 12, HCV core dimer -1, ALR H2O2 inh -9, HCV NS3 hel inh -10 and ZTA DNA inh -13.
O=C(CNC(=O)N1CC(=O)Nc2ccccc21)NCCc1c[nH]c2ccccc12 was read as EBNA-1 inh -8, M18AAP inhibitor 2, HCV core dimer 2, ALR H2O2 inh 11, HCV NS3 hel inh 8 and ZTA DNA inh 1.
`CN(C)c1ccc(C(=O)N2CCCC(N3CCN(Cc4ccc5c(c4)OCO5)CC3)C2)cc1` (stereo not drawn) gave M18AAP inhibitor 4, ALR H2O2 inh 97* and HCV NS3 hel inh 0.
Screening CCN(C(=O)CN1CCN(c2cccc(Cl)c2)CC1)c1c(N)n(Cc2ccccc2)c(=O)[nH]c1=O returned EBNA-1 inh -15, M18AAP inhibitor -1, HCV core dimer 5, ALR H2O2 inh 92*, HCV NS3 hel inh -5 and ZTA DNA inh -14.
`CSc1ccc(C2Nc3cccc4cccc(c34)N2)cc1` gave EBNA-1 inh -10, M18AAP inhibitor 26, HCV core dimer -14, ALR H2O2 inh -14, HCV NS3 hel inh 17 and ZTA DNA inh 14.
For CCn1c(CC(=O)Nc2ccccc2OC)nnc1SCC(=O)Nc1ccccc1F the results were EBNA-1 inh 1, M18AAP inhibitor 0, HCV core dimer -3, ALR H2O2 inh 93*, HCV NS3 hel inh -10 and ZTA DNA inh -12.
`O=C(CNCC1CCCO1)Nc1ccccc1N1CCCCCC1` (stereo not drawn) gave EBNA-1 inh 3, M18AAP inhibitor 9, HCV core dimer -2, ALR H2O2 inh 99*, HCV NS3 hel inh -3 and ZTA DNA inh 4.
`Cc1cc(C)n(/N=C/c2ccccc2)c(=O)c1C#N` gave EBNA-1 inh 3, M18AAP inhibitor 1, HCV core dimer 1, ALR H2O2 inh 1, HCV NS3 hel inh 0 and ZTA DNA inh 0.
Nn1c(SCc2cccc3ccccc23)nnc1-c1ccco1 was read as EBNA-1 inh -9, M18AAP inhibitor -12, HCV core dimer 5, ALR H2O2 inh 99*, HCV NS3 hel inh -14 and ZTA DNA inh -9.
`O=c1cc(-c2ccc(O)cc2)oc2c(C3O[C@H](CO)[C@@H](O)[C@H](O)[C@H]3O)c(O)cc(O)c12` (stereo partly drawn) gave EBNA-1 inh 3, HCV core dimer 13, ALR H2O2 inh 15 and ZTA DNA inh 13.
`CN(C)c1ccc(C(=O)OCC(=O)Nc2ccc(S(N)(=O)=O)cc2)cc1` gave EBNA-1 inh 34*, M18AAP inhibitor 5, HCV core dimer 10, ALR H2O2 inh -5, HCV NS3 hel inh 12 and ZTA DNA inh 44*.
CCCc1cc(=O)oc2c(CN3CCOCC3)c(O)ccc12 was read as EBNA-1 inh 0, M18AAP inhibitor 0, HCV core dimer 1, ALR H2O2 inh 12, HCV NS3 hel inh 7 and ZTA DNA inh 2.
For Cc1ccc(-n2nc3cc(C)c(NC(=S)NC(=O)/C=C/c4ccco4)cc3n2)cc1 the results were EBNA-1 inh 6, M18AAP inhibitor -6, HCV core dimer 17, ALR H2O2 inh 86*, HCV NS3 hel inh 25 and ZTA DNA inh -5.
For CN(C)S(=O)(=O)c1cccc(-c2cn3ccccc3n2)c1 the results were EBNA-1 inh -9, M18AAP inhibitor 4, HCV core dimer -3, ALR H2O2 inh 99*, HCV NS3 hel inh 10 and ZTA DNA inh -4.
Screening CCOC(=O)c1cc(-c2cccnc2)nn1-c1ccccc1C returned EBNA-1 inh -6, M18AAP inhibitor -6, HCV core dimer -5, ALR H2O2 inh -8, HCV NS3 hel inh -2 and ZTA DNA inh 16.
Cc1ccc(NC(=O)CSc2nnc(-c3cc(C)[nH]n3)n2N)c(C)c1 was read as EBNA-1 inh -22, M18AAP inhibitor 10, HCV core dimer -7, ALR H2O2 inh 1, HCV NS3 hel inh 18 and ZTA DNA inh -14.
For CCOC(=O)CCNC(=O)c1ccc2nc(C3CCCCC3)oc2c1 the results were EBNA-1 inh -11, M18AAP inhibitor 1, HCV core dimer -13, HCV NS3 hel inh 11 and ZTA DNA inh -7.
N#C/C(=C\c1ccncc1)C(=O)Nc1ccc(C(=O)O)cc1 was read as EBNA-1 inh 9, M18AAP inhibitor 7, HCV core dimer 8, ALR H2O2 inh 95*, HCV NS3 hel inh 3 and ZTA DNA inh 10.
For CC1CN(C(=O)CSc2nnc(-c3cccs3)n2N)CC(C)O1 (stereo not drawn) the results were ZTA DNA inh -2.
Screening COc1ccc(O)c(/C=N/Nc2nc3ccccc3[nH]2)c1 returned EBNA-1 inh 12, M18AAP inhibitor 22, HCV core dimer -28, ALR H2O2 inh 99*, HCV NS3 hel inh -2 and ZTA DNA inh 2.
Screening CCC1(c2ccc(F)cc2)NC(=O)N(CC(=O)Nc2cccnc2Cl)C1=O (stereo not drawn) returned EBNA-1 inh -4, HCV core dimer -4, ALR H2O2 inh -1 and ZTA DNA inh -7.
For CCc1ccc(-c2nc(CS(=O)CC(=O)NCCCN3CCC(C)CC3)c(C)o2)cc1 (stereo not drawn) the results were EBNA-1 inh -3, M18AAP inhibitor 1, HCV core dimer 9, ALR H2O2 inh 98*, HCV NS3 hel inh -16 and ZTA DNA inh -4.
For O=S(=O)(c1cccc(-c2csc(-c3cccnc3)n2)c1)N1CCOCC1 the results were EBNA-1 inh 0, M18AAP inhibitor 5, HCV core dimer -42, ALR H2O2 inh 99*, HCV NS3 hel inh -10 and ZTA DNA inh 7.
For O=C(COc1ccccc1F)Nc1c2c(nn1-c1ccccc1)CS(=O)(=O)C2 the results were EBNA-1 inh 20, M18AAP inhibitor -3, HCV core dimer 9, ALR H2O2 inh -13, HCV NS3 hel inh 2 and ZTA DNA inh 22.
Screening CC(C)=CCc1cc(-c2oc3cc(O)cc(O)c3c(=O)c2O)ccc1O returned EBNA-1 inh 9, HCV core dimer -1, ALR H2O2 inh 61 and ZTA DNA inh -13.
Screening CCOC(=O)c1c(NC(=O)C2CCCO2)sc(C)c1C (stereo not drawn) returned EBNA-1 inh -3, M18AAP inhibitor -7, HCV core dimer -2, ALR H2O2 inh 10, HCV NS3 hel inh -6 and ZTA DNA inh 5.
Screening COc1cc(N=Nc2c(C)n(C)n(-c3ccccc3)c2=O)ccc1N returned EBNA-1 inh 9, M18AAP inhibitor 4, HCV core dimer -8, ALR H2O2 inh 98*, HCV NS3 hel inh 0 and ZTA DNA inh -4.
For CCOC(=O)c1c(NC(=O)COc2cccc3c2CCN(C)C3=O)sc2c1CCC2 the results were EBNA-1 inh 12, M18AAP inhibitor 6, HCV core dimer 16, ALR H2O2 inh 87*, HCV NS3 hel inh 2 and ZTA DNA inh -6.

Compound activity as filed in PubChem.
